Laboratory results taken from ChEMBL document CHEMBL1153741, “Antineoplastic agents. 556. Isolation and structure of Coprinastatin 1 from Coprinus cinereus” (2010).
≈ marks a conversion by molar mass, not a printed value. Calls of active or inactive are those of the source. The calls are words filed in the database; no cut-off is given here.

Columns and labels:
Enterobacter cloacae = assay: Antibacterial activity against Enterobacter cloacae ATCC 13047 by broth microdilution assay; assay type: functional, organism-based
How it was run: (§1)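 Samples reconstituted in a small volume of sterile DMSO and diluted in the appropriate medium immediately before testing by established broth microdilution. MIC taken as the lowest concentration that inhibited all visible growth of the test organism (optically clear wells). Assays were repeated on separate days.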

Staphylococcus aureus = assay: Antibacterial activity against Staphylococcus aureus ATCC 29213 by broth microdilution assay; assay type: functional, organism-based; how it was run: as §1
Cryptococcus neoformans = assay: Antifungal activity against Cryptococcus neoformans ATCC 90112 by broth microdilution assay; assay type: functional, organism-based; how it was run: as §1
Enterococcus faecalis = assay: Antibacterial activity against Enterococcus faecalis ATCC 29212 by broth microdilution assay; assay type: functional, organism-based; how it was run: as §1
Micrococcus luteus = assay: Antibacterial activity against Micrococcus luteus Presque Isle 456 by broth microdilution assay; assay type: functional, organism-based; how it was run: as §1
[1] = test system: Stenotrophomonas maltophilia; assay: Antibacterial activity against Stenotrophomonas maltophilia ATCC 13637 by broth microdilution assay; assay type: functional, organism-based; how it was run: as §1
Candida albicans = assay: Antifungal activity against Candida albicans ATCC 90028 by broth microdilution assay; assay type: functional, organism-based; how it was run: as §1
Streptococcus pneumoniae = assay: Antibacterial activity against Streptococcus pneumoniae ATCC 6303 by broth microdilution assay; assay type: functional, organism-based; how it was run: as §1
Neisseria gonorrhoeae = assay: Antibacterial activity against Neisseria gonorrhoeae ATCC 49226 by broth microdilution assay; assay type: functional; how it was run: as §1
P388 = assay: Cytotoxicity against mouse P388 cells; assay type: functional
Escherichia coli = assay: Antibacterial activity against Escherichia coli ATCC 25922 by broth microdilution assay; assay type: functional, organism-based; how it was run: as §1

Compound	Activity (Enterobacter cloacae)	Activity (Staphylococcus aureus)	Activity (Cryptococcus neoformans)	Activity (Enterococcus faecalis)	Activity (Micrococcus luteus)	Activity [1]	Activity (Candida albicans)	Activity (Streptococcus pneumoniae)	Activity (Neisseria gonorrhoeae)	Activity (P388)	Activity (Escherichia coli)	MIC (Neisseria gonorrhoeae)	EC50 (P388; read-out: ED50 (the source's name))
Cc1c(O)c2c(c(C)c1CCO)CC(C)(C)C2	inactive	inactive	inactive	inactive	inactive	inactive	inactive	inactive	inactive	inactive	inactive		
Cc1c(O)c2c(c(C)c1CCO)C[C@@](C)(CO)C2	inactive	inactive	inactive	inactive	inactive	inactive	inactive	inactive	inactive	inactive	inactive		
CC(=O)c1cccc2oc(=O)[nH]c12	inactive	inactive	inactive	inactive	inactive	inactive	inactive	inactive	inactive	inactive	inactive		
C=C1[C@@H](O)[C@@H]2CC(C)(C)CC2=C(CO)C12CC2	inactive	inactive	inactive	inactive	inactive	inactive	inactive	inactive	inactive	inactive	inactive		
Cc1c(O)c2c(c(C)c1CCO)C[C@](C)(CO)C2	inactive	inactive	inactive	inactive	inactive	inactive	inactive	inactive	inactive	inactive	inactive		
C=C1[C@@H](O)[C@@H]2C[C@](C)(CO)CC2=C(C)C12CC2 [COPRINASTATIN 1]	inactive	inactive	inactive	inactive	inactive	inactive	inactive	inactive			inactive	32 µg/mL (≈ 137 µM)	5.3 µg/mL (≈ 22.6 µM)
